According to ChEMBL document CHEMBL1773023, “Potent and selective phosphopeptide mimetic prodrugs targeted to the Src homology 2 (SH2) domain of signal transducer and activator of transcription 3” (J Med Chem, 2011):
Calls of active or inactive are those of the source. The calls are words filed in the database; no cut-off is given here.

Experiments:
[1] = biological target: T1, Signal transducer and activator of transcription 3 (Homo sapiens, UniProt P40763); test: Inhibition of IL6-induced SH2 domain of Stat3 phosphorylation at Tyr705 in human MeWo cells up to 10 uM treated 1.5 hrs before IL6 challenge measured after 30 mins by Western blotting; type: cell-based
T1 sequence (P40763 whole entry, the tested form may be a part): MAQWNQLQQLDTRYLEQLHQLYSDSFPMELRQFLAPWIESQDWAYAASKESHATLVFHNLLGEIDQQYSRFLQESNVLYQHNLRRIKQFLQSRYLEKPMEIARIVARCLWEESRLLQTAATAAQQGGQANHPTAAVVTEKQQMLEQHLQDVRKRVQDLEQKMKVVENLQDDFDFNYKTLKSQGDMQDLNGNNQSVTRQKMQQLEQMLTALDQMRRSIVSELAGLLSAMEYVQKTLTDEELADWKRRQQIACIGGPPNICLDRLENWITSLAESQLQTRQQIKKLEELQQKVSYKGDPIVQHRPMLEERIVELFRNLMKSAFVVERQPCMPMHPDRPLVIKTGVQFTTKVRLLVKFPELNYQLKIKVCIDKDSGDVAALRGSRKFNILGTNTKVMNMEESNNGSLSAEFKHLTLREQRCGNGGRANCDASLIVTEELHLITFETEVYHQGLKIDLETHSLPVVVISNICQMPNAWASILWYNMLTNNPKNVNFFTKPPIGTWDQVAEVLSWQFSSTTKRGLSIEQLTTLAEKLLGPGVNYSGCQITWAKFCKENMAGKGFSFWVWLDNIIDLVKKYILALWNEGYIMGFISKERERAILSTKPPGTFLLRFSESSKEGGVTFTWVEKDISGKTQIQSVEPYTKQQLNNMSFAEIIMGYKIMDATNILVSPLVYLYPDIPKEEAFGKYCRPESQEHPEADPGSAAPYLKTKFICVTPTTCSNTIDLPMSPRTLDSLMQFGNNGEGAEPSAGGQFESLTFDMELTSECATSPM
Method in brief: (§1)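 Hey, MeWo and A375 cells (3×10^5/well, RPMI1640, overnight, fresh medium) given increasing prodrug concentrations for 2 h, with IL-6 10 ng/mL during the final 30 min; pStat3 and total Stat3 by Western blot.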

[2] = biological target: T1, Signal transducer and activator of transcription 3; test: Inhibition of IL6-induced SH2 domain of Stat3 phosphorylation at Tyr705 in human A375 cells up to 10 uM treated 1.5 hrs before IL6 challenge measured after 30 mins by Western blotting; type: cell-based; details: A-375; method in brief: as §1
[3] = biological target: T1, Signal transducer and activator of transcription 3; test: Inhibition of IL6-induced SH2 domain of Stat3 phosphorylation at Tyr705 in human HEY cells up to 10 uM treated 1.5 hrs before IL6 challenge measured after 30 mins by Western blotting; type: cell-based; method in brief: as §1
[4] = biological target: T1, Signal transducer and activator of transcription 3; test: Inhibition of SH2 domain of Stat3 constitutive phosphorylation at Tyr705 in human MDA-MB-468 cells at 0.1 uM after 2 hrs by Western blotting; type: cell-based
Method in brief: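 MDA-MB-468 cells (4×10^5/well, DMEM 10% FCS, overnight) given prodrug from freshly made 10 mM DMSO stock for 2 h. Lysates in Hepes pH 7.4 Triton buffer with phosphatase/protease inhibitors; 12 μg protein on 8% SDS-PAGE, PVDF, probed for pStat3 Y705 by ECL, then stripped and reprobed for total Stat3.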

[5] = biological target: T1, Signal transducer and activator of transcription 3; test: Inhibition of SH2 domain of Stat3 constitutive phosphorylation at Tyr705 in human MDA-MB-468 cells at 5 uM after 4 hrs by Western blotting; type: cell-based
Method in brief: (§2)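 MDA-MB-468 cells given a single 5 μM prodrug dose and harvested at set times; pTyr705 and total Stat3 by Western blot of 12 μg lysate protein on 8% SDS-PAGE.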

[6] = biological target: T1, Signal transducer and activator of transcription 3; test: Inhibition of SH2 domain of Stat3 constitutive phosphorylation at Tyr705 in human MDA-MB-468 cells at 5 uM after 8 hrs by Western blotting; type: cell-based; method in brief: as §2
[7] = biological target: T1, Signal transducer and activator of transcription 3; test: Inhibition of SH2 domain of Stat3 in human MDA-MB-468 cells assessed as reduction of phosphorylated Stat3 level in cell nucleus at 5 uM after 2 hrs by fluorescence immunohistochemical analysis; type: cell-based
Method in brief: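 MDA-MB-468 cells on slides treated with 5 μM prodrug or DMSO for 2 h, fixed in 4% paraformaldehyde, permeabilized with 0.5% Triton X-100, blocked in 3% BSA, stained with anti-pTyr705 Stat3 and Alexa Fluor 594 secondary; confocal imaging at fixed microscope settings.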

[8] = biological target: T1, Signal transducer and activator of transcription 3; test: Inhibition of EGF-induced SH2 domain of Stat3 phosphorylation at Tyr705 in human MDA-MB-468 cells at 5 uM treated 1.5 hrs before EGF challenge measured after 30 mins by Western blotting; type: cell-based
Method in brief: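 MDA-MB-468 cells pretreated 1.5 h with prodrug (5 μM), then EGF 100 ng/mL for 30 min; lysates split onto three PVDF blots probed for phospho/total Stat3, pSer473/total Akt, and phospho/total Stat5.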

[9] = biological target: T2, Signal transducer and activator of transcription 1-alpha/beta (Homo sapiens) (UniProt P42224); test: Inhibition of IFN-gamma-induced Stat1 phosphorylation at Tyr701 in human MDA-MB-468 cells treated 1.5 hrs before IFN-gamma challenge measured after 30 mins by Western blotting; type: cell-based
T2 sequence (whole entry): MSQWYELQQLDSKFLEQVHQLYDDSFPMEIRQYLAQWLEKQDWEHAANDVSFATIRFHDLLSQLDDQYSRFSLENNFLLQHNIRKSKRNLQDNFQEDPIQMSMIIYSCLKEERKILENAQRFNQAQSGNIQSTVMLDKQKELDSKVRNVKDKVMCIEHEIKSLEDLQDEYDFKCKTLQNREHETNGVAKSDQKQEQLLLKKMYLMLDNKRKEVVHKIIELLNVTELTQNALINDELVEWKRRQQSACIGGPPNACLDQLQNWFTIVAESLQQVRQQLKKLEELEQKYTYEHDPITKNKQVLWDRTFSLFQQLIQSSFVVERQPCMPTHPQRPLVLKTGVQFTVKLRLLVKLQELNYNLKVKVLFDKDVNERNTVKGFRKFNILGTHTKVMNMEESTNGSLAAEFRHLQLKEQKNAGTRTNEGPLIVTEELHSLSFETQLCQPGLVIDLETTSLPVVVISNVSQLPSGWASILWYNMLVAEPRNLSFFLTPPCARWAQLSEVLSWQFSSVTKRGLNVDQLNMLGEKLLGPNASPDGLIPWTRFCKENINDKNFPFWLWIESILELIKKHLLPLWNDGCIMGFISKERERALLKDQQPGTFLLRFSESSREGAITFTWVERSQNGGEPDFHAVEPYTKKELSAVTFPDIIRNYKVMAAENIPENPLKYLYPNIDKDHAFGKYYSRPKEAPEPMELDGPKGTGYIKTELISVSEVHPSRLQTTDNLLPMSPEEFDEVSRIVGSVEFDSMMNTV
Method in brief: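 MDA-MB-468 cells exposed to rising prodrug concentrations for 1.5 h, then interferon γ 25 ng/mL for 30 min; Western blot for pTyr701 and total Stat1.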

[10] = biological target: G1/S-specific cyclin-D1 (Homo sapiens) (UniProt P24385); test: Inhibition of Cyclin D1 in human HCC-827 cells at 5 uM after up to 24 hrs by Western blotting; type: cell-based
Chain of G1/S-specific cyclin-D1 (Homo sapiens) (P24385 whole entry): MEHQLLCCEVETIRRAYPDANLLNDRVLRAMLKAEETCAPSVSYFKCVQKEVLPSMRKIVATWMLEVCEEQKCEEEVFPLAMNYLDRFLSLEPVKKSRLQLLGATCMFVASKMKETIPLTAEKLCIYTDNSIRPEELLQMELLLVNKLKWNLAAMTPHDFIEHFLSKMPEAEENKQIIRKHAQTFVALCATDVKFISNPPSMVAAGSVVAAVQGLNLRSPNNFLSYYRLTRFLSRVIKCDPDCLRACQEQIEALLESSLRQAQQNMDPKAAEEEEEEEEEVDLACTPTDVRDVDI

[11] = test system: MDA-MB-468; test: Decrease of cyclin D1 gene expression in human MDA-MB-468 cells at 5 uM; type: functional, cell-based
[12] = biological target: T1, Signal transducer and activator of transcription 3; test: Inhibition of SH2 domain of Stat3 phosphorylation at Tyr705 in human HCC-827 cells at 5 uM after 10 mins by Western blotting; type: cell-based
Method in brief: (§3)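 HCC-827 NSCLC cells treated with 5 μM prodrug and sampled over a time course from 10 min to 24 h; pStat3 by Western blot.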

[13] = biological target: T1, Signal transducer and activator of transcription 3; test: Inhibition of SH2 domain of Stat3 phosphorylation at Tyr705 in human HCC-827 cells at 5 uM after 24 hrs by Western blotting; type: cell-based; method in brief: as §3
[14] = test system: A-375; test: Cytotoxicity against human A375 cells assessed as cell growth inhibition at 5 to 10 uM after 72 hrs by MTT assay; type: functional
Method in brief: (§4)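 Cell lines with constitutive Stat3 phosphorylation (melanoma, NSCLC) exposed to prodrug at 5–10 μM. Percent growth inhibition recorded.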

[15] = Cytotoxicity against human H1299 cells assessed as cell growth inhibition at 5 to 10 uM after 72 hrs by MTT assay; type: functional, NCI-H1299; method in brief: as §4
[16] = Cytotoxicity against human NCI-H1819 cells assessed as cell growth inhibition at 5 to 10 uM after 72 hrs by MTT assay; type: functional; method in brief: as §4
[17] = test system: A549; test: Cytotoxicity against human A549 cells assessed as cell growth inhibition at 5 to 10 uM after 72 hrs by MTT assay; type: functional; method in brief: as §4
[18] = test system: NCI-H520; test: Cytotoxicity against human NCI-H520 cells assessed as cell growth inhibition at 5 to 10 uM after 72 hrs by MTT assay; type: functional; method in brief: as §4
[19] = biological target: T1, Signal transducer and activator of transcription 3; test: Inhibition of SH2 domain of Stat3 phosphorylation at Tyr705 in human SKOV3-ip cells up to 10 uM by Western blotting

Question: With C/C(=C\C(=O)N[C@H]1CCc2cccc3c2N(C1=O)[C@H](C(=O)N[C@H](C)CCC(N)=O)C3)c1ccc(C(F)(F)P(=O)(OCOC(=O)C(C)(C)C)OCOC(=O)C(C)(C)C)cc1 as the compound, how does the inhibition [1] read?
Answer: The inhibition was “Active”.

Question: What about the inhibition [2] of the same compound?
Answer: The inhibition was “Active”.

Question: What about the inhibition [3] of the same compound?
Answer: Its inhibition is “Active”.

Question: And the inhibition [4]?
Answer: The inhibition was “Active”.

Question: What about the inhibition [5] of the same compound?
Answer: Its inhibition is “Active”.

Question: And the inhibition [6]?
Answer: Its inhibition is “Active”.

Question: And the inhibition [7]?
Answer: The inhibition was “Active”.

Question: What about the inhibition [8] of the same compound?
Answer: The inhibition was “Active”.

Question: And the inhibition [9]?
Answer: Its inhibition is “Dose-dependent effect”.

Question: What about the inhibition [10] of the same compound?
Answer: Its inhibition is “inactive”.

Question: And the Activity [11]?
Answer: The Activity was “inactive”.

Question: What about the inhibition [12] of the same compound?
Answer: The inhibition was “Active”.

Question: What about the inhibition [13] of the same compound?
Answer: Its inhibition is “Active”.

Question: And the “growth inhibition (GI)” value [14]?
Answer: The value was <20%.

Question: And the “growth inhibition (GI)” value [15]?
Answer: The value was <20%.

Question: What about the “growth inhibition (GI)” value [16] of the same compound?
Answer: Its value is <20%.

Question: And the “growth inhibition (GI)” value [17]?
Answer: The value was <20%.

Question: And the “growth inhibition (GI)” value [18]?
Answer: The value was <20%.

Question: What about the inhibition [19] of the same compound?
Answer: Its inhibition is “Active”.
